Results reported in ChEMBL document CHEMBL1131080, “Structure-based design and synthesis of high affinity tripeptide ligands of the Grb2-SH2 domain” (J Med Chem, 1998).

Experiments:
[1] = biological target: T1, Growth factor receptor-bound protein 2 (Homo sapiens, UniProt P62993); assay: Inhibition of Grb2-SH2 domain binding to phospho-EGF receptor intracellular C-terminal domain; format: biochemical
How it was run: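 Phosphorylated MBP-EGFR C-terminal domain (residues 976–1210, expressed in E. coli) is immobilized on plates and incubated with GST/Grb2-SH2 in the presence of phosphopeptide or buffer. Bound SH2 is detected with rabbit anti-GST and HRP anti-rabbit antibody, using TMB substrate read at 655 nm. Inhibition is the % absorbance reduction versus no inhibitor; IC50 comes from nonlinear regression.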

[2] = biological target: Tyrosine-protein kinase Lck (Homo sapiens, UniProt P06239); assay: Inhibition of p56lck SH2 domain binding to biotinylated phosphopeptide
How it was run: (§1)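 Competition ELISA. Biotinylated phosphopeptide (10 ng/mL in 50 mM Tris, pH 7.5) is captured overnight at 4 °C on streptavidin-coated plates. Wells then receive GST-SH2 fusion (Grb2 3.2 ng/mL, Lck 3.2 ng/mL, p85 N-terminal 0.7 ng/mL) with varying unlabeled peptide or buffer, in TBS/0.1% Tween. Detection is rabbit anti-GST, then peroxidase anti-rabbit IgG with TMB. IC50 comes from nonlinear regression of % absorbance reduction.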

[3] = biological target: T1, Growth factor receptor-bound protein 2; assay: Inhibition of Grb2 SH2 domain binding to biotinylated phosphopeptide; how it was run: as §1
[4] = Inhibition of p85 SH2 domain binding to biotinylated phosphopeptide; how it was run: as §1

T1 sequence (P62993 whole entry, the tested form may be a part): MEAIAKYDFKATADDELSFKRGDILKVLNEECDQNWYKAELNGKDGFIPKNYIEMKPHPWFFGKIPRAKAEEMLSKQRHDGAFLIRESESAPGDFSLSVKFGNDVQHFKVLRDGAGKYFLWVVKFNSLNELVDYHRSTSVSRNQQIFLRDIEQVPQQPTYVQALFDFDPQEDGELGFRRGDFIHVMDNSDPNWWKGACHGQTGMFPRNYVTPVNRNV
Tyrosine-protein kinase Lck, sequence (P06239 whole entry, the tested form may be a part): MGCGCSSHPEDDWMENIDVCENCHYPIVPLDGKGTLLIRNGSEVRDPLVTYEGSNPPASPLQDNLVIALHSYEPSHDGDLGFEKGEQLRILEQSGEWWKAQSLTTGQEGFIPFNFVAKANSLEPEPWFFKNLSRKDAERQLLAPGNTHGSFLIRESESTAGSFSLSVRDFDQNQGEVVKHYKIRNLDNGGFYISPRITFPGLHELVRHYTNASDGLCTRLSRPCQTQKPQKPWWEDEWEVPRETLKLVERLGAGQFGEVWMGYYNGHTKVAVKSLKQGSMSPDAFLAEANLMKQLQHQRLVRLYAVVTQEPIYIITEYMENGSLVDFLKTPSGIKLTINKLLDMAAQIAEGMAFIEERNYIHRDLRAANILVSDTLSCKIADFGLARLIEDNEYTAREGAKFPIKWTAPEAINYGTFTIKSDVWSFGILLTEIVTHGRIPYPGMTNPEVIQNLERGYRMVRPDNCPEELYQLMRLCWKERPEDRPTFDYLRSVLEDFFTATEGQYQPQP

Structure (SMILES)	IC50 [1]	IC50 [2]	IC50 [3]	IC50 [4]
CC[C@H](C)[C@H](NC(=O)[C@@H](N)Cc1ccc(OP(=O)(OC(C)=O)OC(C)=O)cc1)C(=O)N[C@@H](CC(=O)NCCCc1ccc(Cl)cc1Cl)C(=O)O	1500 nM	–	–	–
CC[C@H](C)[C@H](NC(=O)[C@@H](N)Cc1ccc(OP(=O)(OC(C)=O)OC(C)=O)cc1)C(=O)N[C@@H](CC(=O)NCCCc1cccc2ccccc12)C(=O)O	330 nM	> 10000 nM	580 nM	> 10000 nM
CC[C@H](C)[C@H](NC(=O)[C@@H](N)Cc1ccc(OP(=O)(OC(C)=O)OC(C)=O)cc1)C(=O)N[C@@H](CC(=O)NCCCc1ccccc1)C(=O)O	2300 nM	–	–	–
CC[C@H](C)[C@H](NC(=O)[C@@H](N)Cc1ccc(OP(=O)(OC(C)=O)OC(C)=O)cc1)C(=O)N[C@@H](CC(=O)NCC(C)C)C(=O)O	3200 nM	–	–	–
CC[C@H](C)[C@H](NC(=O)[C@@H](N)Cc1ccc(OP(=O)(OC(C)=O)OC(C)=O)cc1)C(=O)N[C@@H](CC(=O)NCCC(C)C)C(=O)O	3100 nM	–	–	–
CC[C@H](C)[C@H](NC(=O)[C@@H](N)Cc1ccc(OP(=O)(OC(C)=O)OC(C)=O)cc1)C(=O)N[C@@H](CC(N)=O)C(=O)O	8900 nM	–	–	–
CCCCC(CC)CNC(=O)C[C@H](NC(=O)[C@@H](NC(=O)[C@@H](N)Cc1ccc(OP(=O)(OC(C)=O)OC(C)=O)cc1)[C@@H](C)CC)C(=O)O (stereo not given in full)	1600 nM	–	–	–
